Results taken from ChEMBL document CHEMBL3351911, “Synthesis and evaluation of N⁶-substituted apioadenosines as potential adenosine A₃ receptor modulators” (Bioorg Med Chem, 2014).
pIC50, pKi: −log10 of the molar value. Calls of active or inactive are those of the source. The calls are words filed in the database; no cut-off is given here.

Experiments:
[1] = target: Adenosine receptor A2a (Homo sapiens) (UniProt P29274); assay: Displacement of [3H]2-[p-(2-carboxyethyl)phenylethylamino]-50-N-ethylcarboxamidoadenosine from human recombinant A2AR expressed in HEK293 cells at 10 uM; assay type: cell-based
Procedure, shortened: (§1)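 Single-concentration radioligand displacement at 10 μM. Membranes came from CHO cells stably expressing human A1AR or A3AR, or HEK293 cells stably expressing human A2AAR. Agonist radioligands were [3H]N6-[(R)-1-methyl-2-phenylethyl]adenosine (A1), [3H]2-[p-(2-carboxyethyl)phenylethylamino]-5′-N-ethylcarboxamidoadenosine (A2A) and [125I]N6-(4-amino-3-iodobenzyl)adenosine-5′-N-methyluronamide (A3). Read-out was percent inhibition of binding.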

Adenosine receptor A3 [2] = target: T1, Adenosine receptor A3 (Homo sapiens, UniProt P0DMS8); assay: Displacement of [125I]N6-(4-amino-3-iodobenzyl)adenosine-50-N-methyluronamide from human recombinant A3AR expressed in CHO cells; assay type: cell-based
T1 sequence (P0DMS8 whole entry): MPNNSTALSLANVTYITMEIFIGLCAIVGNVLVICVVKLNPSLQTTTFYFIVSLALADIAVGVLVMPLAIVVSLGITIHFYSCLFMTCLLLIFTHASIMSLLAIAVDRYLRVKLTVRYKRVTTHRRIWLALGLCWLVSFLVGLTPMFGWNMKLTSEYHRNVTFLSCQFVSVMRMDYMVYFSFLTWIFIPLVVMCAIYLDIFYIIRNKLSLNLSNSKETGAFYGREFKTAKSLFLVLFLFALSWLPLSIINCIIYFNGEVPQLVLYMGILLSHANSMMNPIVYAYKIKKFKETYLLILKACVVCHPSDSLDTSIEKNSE
Procedure, shortened: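 Competition binding used membranes of CHO cells stably expressing human A3AR and the agonist radioligand [125I]N6-(4-amino-3-iodobenzyl)adenosine-5′-N-methyluronamide. IC50 values from competition curves were converted to Ki by Cheng-Prusoff. Values are mean ± S.E.M.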

[3] = target: T2, Adenosine receptor A1 (Homo sapiens) (UniProt P30542); assay: Displacement of [3H]N6-[(R)-1-methyl-2-phenylethyl]adenosine from human recombinant A1AR expressed in CHO cells at 10 uM; assay type: cell-based; procedure, shortened: as §1
T2 sequence (whole entry): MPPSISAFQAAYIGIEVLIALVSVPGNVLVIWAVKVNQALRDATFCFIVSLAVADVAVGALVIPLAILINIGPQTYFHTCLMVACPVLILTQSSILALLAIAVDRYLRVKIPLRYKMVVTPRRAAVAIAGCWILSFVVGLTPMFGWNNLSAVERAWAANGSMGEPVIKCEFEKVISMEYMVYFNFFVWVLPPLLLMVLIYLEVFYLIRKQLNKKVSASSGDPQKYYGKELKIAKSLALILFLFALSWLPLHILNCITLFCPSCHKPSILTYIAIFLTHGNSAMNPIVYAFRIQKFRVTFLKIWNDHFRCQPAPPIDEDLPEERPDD

[4] = target: T3, Adenosine receptor A3 (Homo sapiens) (UniProt P0DMS8); assay: Modulatory activity at human recombinant A3AR expressed in CHO cells assessed as inhibition of forskolin-induced stimulation of cAMP production; assay type: functional, cell-based
T3 sequence (whole entry): T1 sequence (P0DMS8 whole entry)
Procedure, shortened: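 CHO cells stably expressing human A3AR were plated and grown 24 h, then washed in DMEM with 50 mM HEPES, pH 7.4. Compounds and/or agonist were added with rolipram (10 μM) and adenosine deaminase (3 units/mL). Forskolin (10 μM) was added at 45 min and incubation ran 15 more min. Cells were lysed in 0.1 M HCl. cAMP was measured by competitive binding of [3H]cAMP (2 nM) to protein kinase A, with a cAMP standard curve, filtration and scintillation counting.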

[5] = target: T3, Adenosine receptor A3 (Homo sapiens); assay: Displacement of [125I]N6-(4-amino-3-iodobenzyl)adenosine-50-N-methyluronamide from human recombinant A3AR expressed in CHO cells at 10 uM; assay type: cell-based; procedure, shortened: as §1
[6] = target: T2, Adenosine receptor A1 (Homo sapiens); assay: Displacement of [3H]N6-[(R)-1-methyl-2-phenylethyl]adenosine from human recombinant A1AR expressed in CHO cells at 50 uM; assay type: cell-based
Procedure, shortened: (§2)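 Percent inhibition of agonist radioligand binding measured at a single 50 μM test concentration. A1: CHO cell membranes with stably expressed human A1AR and [3H]N6-[(R)-1-methyl-2-phenylethyl]adenosine. A2A: HEK293 cell membranes with stably expressed human A2AAR and [3H]2-[p-(2-carboxyethyl)phenylethylamino]-5′-N-ethylcarboxamidoadenosine.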

[7] = target: Adenosine receptor A2a (Homo sapiens) (UniProt P29274); assay: Displacement of [3H]2-[p-(2-carboxyethyl)phenylethylamino]-50-N-ethylcarboxamidoadenosine from human recombinant A2AR expressed in HEK293 cells at 50 uM; assay type: cell-based; procedure, shortened: as §2
[8] = target: T3, Adenosine receptor A3 (Homo sapiens); assay: (§3) Agonist activity at human recombinant A3AR expressed in CHO cells assessed as inhibition of forskolin-induced stimulation of cAMP production; assay type: functional, cell-based
Adenosine receptor A3 [9] = target: T1, Adenosine receptor A3; assay: as §3; assay type: functional, cell-based

Sequence of Adenosine receptor A2a (Homo sapiens) (P29274 whole entry): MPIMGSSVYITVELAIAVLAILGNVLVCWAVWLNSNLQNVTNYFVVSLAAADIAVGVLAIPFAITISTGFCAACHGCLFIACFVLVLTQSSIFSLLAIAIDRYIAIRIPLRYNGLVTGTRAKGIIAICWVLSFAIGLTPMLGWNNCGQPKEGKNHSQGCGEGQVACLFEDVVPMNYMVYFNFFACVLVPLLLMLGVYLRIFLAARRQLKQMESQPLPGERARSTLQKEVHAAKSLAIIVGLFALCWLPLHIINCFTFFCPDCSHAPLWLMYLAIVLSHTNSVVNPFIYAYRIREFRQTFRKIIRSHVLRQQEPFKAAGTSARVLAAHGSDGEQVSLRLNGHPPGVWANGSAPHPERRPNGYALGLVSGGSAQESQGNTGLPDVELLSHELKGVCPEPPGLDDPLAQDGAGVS

inhibition [1] [%] | inhibition [3] [%] | inhibition [5] [%] | Structure (SMILES) | further results
17 | 12 |  | COc1ccc(Cl)cc1CNc1ncnc2c1ncn2[C@@H]1OC[C@](O)(CO)[C@H]1O | pKi (Adenosine receptor A3 [2]): 6.01; Activity [4]: inactive
12 | 6 | 3 | Nc1c2ncn([C@@H]3OC[C@@](O)(CO)[C@H]3O)c2nc[n+]1Cc1cccc(Cl)c1 | 
9 | 8 | 10 | CCNC(=O)[C@@H]1CO[C@@H](n2cnc3c(N)ncnc32)[C@@H]1O | 
12 | 9 | 6 | CCNC(=O)OC[C@]1(O)CO[C@@H](n2cnc3c(N)ncnc32)[C@@H]1O | 
19 | 6 | 35 | Nc1ncnc2c1ncn2[C@@H]1OC[C@](O)(CO)[C@H]1O | 
15 | 10 | 31 | Nc1ncnc2c1ncn2[C@H]1C[C@@H](CO)CO1 | 
15 | 19 | 44 | OC[C@]1(O)CO[C@@H](n2cnc3c(NCc4cccc(Cl)c4)ncnc32)[C@@H]1O | 
2 | 7 | 8 | CCNC(=O)OC[C@@H]1CO[C@@H](n2cnc3c(N)ncnc32)[C@@H]1O | 
 |  | 7 | Nc1ncnc2c1ncn2[C@H]1C[C@H](CO)CO1 | inhibition [6]: 0%
19 | 6 | 32 | Nc1ncnc2c1ncn2[C@@H]1OC[C@H](CO)[C@H]1O | 
 |  | 7 | Nc1ncnc2c1ncn2[C@@H]1OC[C@@H](CO)[C@H]1O | inhibition [6]: 74%; inhibition [7]: 76%
14 | 13 |  | COc1ccc(Cl)cc1CNc1ncnc2c1ncn2[C@@H]1OC[C@@](O)(CO)[C@H]1O | Emax [8]: 50.9%; pIC50 (Adenosine receptor A3 [9]): 5.81; pKi (Adenosine receptor A3 [2]): 5.51
10 | 12 | 26 | CNC(=O)OC[C@@]1(O)CO[C@@H](n2cnc3c(N)ncnc32)[C@@H]1O | 
17 | 27 | 48 | OC[C@@]1(O)CO[C@@H](n2cnc3c(NCc4cccc(I)c4)ncnc32)[C@@H]1O | 
10 | 10 | 43 | OC[C@@]1(O)CO[C@@H](n2cnc3c(NCc4cccc(Cl)c4)ncnc32)[C@@H]1O | 
 |  | 10 | Nc1ncnc2c1ncn2[C@@H]1OC[C@@](O)(CO)[C@H]1O | inhibition [6]: 0%; inhibition [7]: 64%
22 | 35 | 45 | OC[C@]1(O)CO[C@@H](n2cnc3c(NCc4cccc(I)c4)ncnc32)[C@@H]1O | 
